NPY1 pot ag – human NPY-Y1 potentiation or agonism, primary screen; activation, % at 3.6 µM; NPY-Y1 expressing cells, potentiator/agonist activation; 220,000 tested, 0.37% active; in the data active means activation above about 33%, passing the limit was not always enough;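 further: cells stimulated with NPY at EC10 then isoproterenol at EC100; 0% = low agonist plus stimulus and 100% = saturating agonist plus stimulus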
NPY Y1 blocker – NPY-Y1 (human) receptor antagonism | 200,000 tested, 1% active | inhibition, % at 3.6 µM | HEK293-CNG Y1 cells, membrane potential fluorescence; NPY at EC95, then isoproterenol;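 active means inhibition above the campaign mean inhibition of all tested compounds plus 3 SD, cut at about 20% in these data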;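 further: 0% = DMSO wells given NPY plus isoproterenol and 100% = isoproterenol alone without NPY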
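System: HEK293 cells with Y1 receptor plus CNG channel / Probe or stimulus: NPY 25 nM then isoproterenol 1 µM plus Ro 20-1724 25 µM / Compound: one concentration, 3.6 µM, in 0.4% DMSO / Schedule: compound incubation 1 h at room temperature, readout 45 min post-stimulation / Measured by: membrane potential fluorescence / Read-out: % inhibition of NPY effect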
NPY Y2 blocker – NPY-Y2 (human) receptor antagonism. inhibition, % at 2.7 µM. NPY-Y2 expressing cells, antagonist mode. P49146. AID 793. 140,000 tested, 0.99% active; in the data active means inhibition above about 17%;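 further: 0% = vehicle with agonist challenge and 100% = reference antagonist with challenge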
Target sequence (P49146 whole entry, looked up): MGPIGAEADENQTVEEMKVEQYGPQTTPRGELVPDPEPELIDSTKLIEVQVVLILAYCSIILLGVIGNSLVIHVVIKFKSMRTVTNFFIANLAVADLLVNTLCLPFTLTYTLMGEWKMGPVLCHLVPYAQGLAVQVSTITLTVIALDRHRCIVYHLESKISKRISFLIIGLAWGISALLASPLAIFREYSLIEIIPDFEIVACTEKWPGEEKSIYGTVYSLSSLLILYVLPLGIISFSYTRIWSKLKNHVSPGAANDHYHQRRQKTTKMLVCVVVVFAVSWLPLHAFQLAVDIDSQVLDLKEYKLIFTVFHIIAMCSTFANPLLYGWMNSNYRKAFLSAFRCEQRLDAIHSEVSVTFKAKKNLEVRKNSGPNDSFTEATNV
S1P4 antagonist – blocks the human S1P4 receptor. O95977. S1P4-expressing cells, antagonist mode, reporter read-out. inhibition, % at 4.98 µM. 220,000 tested, 0.26% active. AID 1510; in the data active means inhibition above about 29%;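 further: 0% = wells stimulated with agonist and 100% = vehicle wells without agonist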
S1P4 agonist – activates the human S1P4 receptor. AID 1509. O95977. S1P4-expressing cell line, agonist reporter assay. activation, % at 4.98 µM. 220,000 tested, 0.35% active; in the data active means activation above about 11%;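 further: 0% = DMSO vehicle and 100% = reference agonist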
NPY-Y2 PAM-ag – potentiators or agonists of human neuropeptide Y receptor Y2; cells expressing NPY-Y2, potentiator/agonist read-out; activation, % at 3.6 µM; P49146; 220,000 tested, 0.45% active; in the data active means activation above about 27%;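 further: cells stimulated with NPY near EC25 plus isoproterenol at EC100; 0% = vehicle plus submaximal agonist and 100% = vehicle plus saturating agonist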
Starred values were filed as active, the others as inactive. Sampled rows, rich in hits. Any-hit rate of the full collection: about 2.4%.

O=C(NC1CCCCCC1)c1cc(S(=O)(=O)N2CCCCC2)ccc1N1CCOCC1 was read as NPY1 pot ag -1.0, NPY Y1 blocker 21.0*, S1P4 antagonist 0.5, S1P4 agonist 2.0 and NPY-Y2 PAM-ag -2.4.
`CC(=O)Nc1cccc(C(=O)/C=C/c2ccc(/C=C/C(=O)c3cccc(NC(C)=O)c3)cc2)c1` gave NPY1 pot ag -43.1, NPY Y1 blocker -2.5, NPY Y2 blocker -0.1, S1P4 antagonist -4.5, S1P4 agonist -1.3 and NPY-Y2 PAM-ag 0.8.
O=C(O)C1c2ccccc2C(=O)N(Cc2ccc(F)cc2)C1c1ccncc1 (configuration not stated) was read as NPY1 pot ag -10.9, S1P4 antagonist 1.6, S1P4 agonist -1.6 and NPY-Y2 PAM-ag 11.3.
`COc1ccc2c(c1OC)C(=O)N1c3ccccc3C(=O)N(c3ccccc3)C21` (configuration not stated) gave NPY1 pot ag 1.2, NPY Y1 blocker 17.9, NPY Y2 blocker 23.0*, S1P4 antagonist 14.1, S1P4 agonist 0.0 and NPY-Y2 PAM-ag -11.5.
For Cc1ccccc1/C=N/NC(=O)Cn1cnc([N+](=O)[O-])n1 the results were NPY1 pot ag 111.5*, NPY Y1 blocker 7.4, NPY Y2 blocker 0.9, S1P4 antagonist 1.3, S1P4 agonist 4.0 and NPY-Y2 PAM-ag 11.4.
O=C(Nc1ncc2c(n1)-c1ccccc1CC2)c1ccc(Cl)cc1 was read as NPY1 pot ag -46.9, NPY Y1 blocker 10.5, NPY Y2 blocker 6.3, S1P4 antagonist -7.8, S1P4 agonist 1.0 and NPY-Y2 PAM-ag -20.5.
For Cc1nc(-c2ccccc2)sc1C(=O)CSc1ccccc1 the results were NPY1 pot ag -31.5, NPY Y1 blocker 21.2*, NPY Y2 blocker 24.2*, S1P4 antagonist -6.2, S1P4 agonist -1.1 and NPY-Y2 PAM-ag -8.6.
CCCCn1c(NCc2ccc3c(c2)OCO3)nc2ccccc21 was read as NPY1 pot ag -18.9, NPY Y1 blocker 20.1*, NPY Y2 blocker 15.2, S1P4 antagonist 6.3, S1P4 agonist 0.2 and NPY-Y2 PAM-ag -0.9.
O=C(NC(c1ccc(Cl)cc1)c1c(O)ccc2ccccc12)c1ccccc1 (configuration not stated) was read as NPY1 pot ag 40.5, NPY Y1 blocker -12.8, NPY Y2 blocker -5.8, S1P4 antagonist 20.0, S1P4 agonist -0.5 and NPY-Y2 PAM-ag 42.7*.
`Cc1ccc(-c2nnc(CSc3nnc(COc4ccccc4)n3-c3ccccc3)o2)cc1` gave NPY1 pot ag -26.9, NPY Y1 blocker 12.7, NPY Y2 blocker 15.4, S1P4 antagonist -9.8, S1P4 agonist -4.6 and NPY-Y2 PAM-ag -8.1.
O=C(Nc1ncc2c(n1)-c1ccccc1CC2)c1cccc(Cl)c1 was read as NPY1 pot ag -42.6, NPY Y1 blocker 34.0*, NPY Y2 blocker 24.7*, S1P4 antagonist -9.7, S1P4 agonist 1.1 and NPY-Y2 PAM-ag -31.4.
For CCOC(=O)c1ccc(-c2ccc(/C=C(\C#N)C(=O)NCc3cccs3)o2)cc1 the results were NPY1 pot ag 5.5, NPY Y1 blocker 1.2, NPY Y2 blocker 17.4*, S1P4 antagonist -18.2, S1P4 agonist 1.0 and NPY-Y2 PAM-ag 6.1.
`Cc1nc2ccccn2c(=O)c1CCN1CCC(C(=O)c2ccc(F)cc2)CC1` gave NPY1 pot ag -35.0, NPY Y1 blocker 3.9, NPY Y2 blocker 1.6, S1P4 antagonist -1.4, S1P4 agonist 81.1* and NPY-Y2 PAM-ag -3.4.
For CCNc1nc(NC(C)C)nc(N(C#N)C(C)C(=O)N(CC)CC)n1 (configuration not stated) the results were NPY1 pot ag 5.0, S1P4 antagonist -8.3, S1P4 agonist -0.4 and NPY-Y2 PAM-ag 5.4.
CCNc1nc(NC(C)C)nc(SCCOC(=O)c2ccccc2)n1 was read as NPY1 pot ag -11.8, NPY Y1 blocker -3.3, NPY Y2 blocker 2.0, S1P4 antagonist 15.4, S1P4 agonist 2.8 and NPY-Y2 PAM-ag -9.8.
`Cc1cc(C)n(-c2nnc(C)n2/N=C/c2cc(Br)ccc2OCc2ccccc2)n1` gave NPY1 pot ag 3.0, NPY Y1 blocker 7.2, NPY Y2 blocker 32.0*, S1P4 antagonist -4.3, S1P4 agonist 2.2 and NPY-Y2 PAM-ag -14.7.
Screening O=C(C1CCCCN1S(=O)(=O)c1ccccc1[N+](=O)[O-])N1CCCCC1 (configuration not stated) returned NPY1 pot ag -8.1, NPY Y1 blocker 3.2, S1P4 antagonist 0.0, S1P4 agonist -0.1 and NPY-Y2 PAM-ag -0.2.
COc1ccc(OCC(O)Cn2c(=N)n(CCN3CCCCC3)c3ccccc32)cc1 (configuration not stated) was read as NPY1 pot ag -42.7, NPY Y1 blocker 34.0*, NPY Y2 blocker 19.4*, S1P4 antagonist 7.3, S1P4 agonist -0.6 and NPY-Y2 PAM-ag -20.3.
For C=CCn1c(=N)c(C#N)cc2c(=O)n3ccccc3nc21 the results were NPY1 pot ag -5.4, NPY Y1 blocker 0.3, NPY Y2 blocker 3.8, S1P4 antagonist -25.2, S1P4 agonist -0.5 and NPY-Y2 PAM-ag -7.5.
Screening CC(C)c1cc(C(F)(F)F)n2nc(C(=O)Nc3ccc(-n4cnnn4)cc3)cc2n1 returned NPY1 pot ag 19.4, S1P4 antagonist -25.3, S1P4 agonist 2.4 and NPY-Y2 PAM-ag 11.8.
For Cc1nc(Nc2ccc(O)cc2)c2c3c(sc2n1)CCCC3 the results were NPY1 pot ag 11.1, S1P4 antagonist 0.6, S1P4 agonist 0.6 and NPY-Y2 PAM-ag 3.9.
C/C(=N\N=C(/N)SC1CC(=O)N(c2ccc(Br)cc2)C1=O)c1cccs1 (configuration not stated) was read as NPY1 pot ag 44.8*, NPY Y1 blocker -7.6, NPY Y2 blocker -4.4, S1P4 antagonist -16.1, S1P4 agonist 0.4 and NPY-Y2 PAM-ag 43.9*.
`COc1ccccc1-c1c(C)oc2c(CN3CCN(CCO)CC3)c(O)ccc2c1=O` gave NPY1 pot ag -18.8, NPY Y1 blocker 0.7, NPY Y2 blocker 2.8, S1P4 antagonist -1.9, S1P4 agonist 1.3 and NPY-Y2 PAM-ag -8.2.
`CCCN(CCC)CCOc1cc(C)ccc1C(C)C` gave NPY1 pot ag -15.9, NPY Y1 blocker 28.2*, NPY Y2 blocker 27.1*, S1P4 antagonist -22.3, S1P4 agonist 0.5 and NPY-Y2 PAM-ag -5.5.
`Cc1cc(OCC(=O)N2CCOCC2)ccc1[N+](=O)[O-]` gave NPY1 pot ag 19.5, S1P4 antagonist 0.5, S1P4 agonist -1.5 and NPY-Y2 PAM-ag -28.2.
`CCOC(=O)c1cc(-c2ccccc2)nc2c1c(C)nn2-c1ccccn1` gave NPY1 pot ag -67.9, NPY Y1 blocker 48.9*, NPY Y2 blocker 59.9*, S1P4 antagonist -9.8, S1P4 agonist 0.8 and NPY-Y2 PAM-ag -23.7.
